The target of series [1] is T1, Amyloid beta-binding alcohol dehydrogenase (Homo sapiens, UniProt Q2L8D9). As to the kind of experiment: Inhibition of ABAD (unknown origin) assessed as residual activity at 100 uM using acetoacetyl-CoA in presence of NADH by spectrophotometric assay relative to control. Summed up: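 Recombinant ABAD at 0.5 µg/mL with NADH 250 µM and acetoacetyl-CoA 120 µM; compound at 100 µM in 1% DMSO, controls with matching DMSO. Buffer 10 mM HEPES, 0.5% gelatin, pH 7.4 at 37°C. NADH consumption read as falling absorbance at 340 nm; reported as % remaining activity ± SEM from two biological repeats, each with three technical repeats.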

The target in series [2] is T2, Amine oxidase [flavin-containing] A (Homo sapiens, UniProt P21397).
T2 sequence (P21397 whole entry): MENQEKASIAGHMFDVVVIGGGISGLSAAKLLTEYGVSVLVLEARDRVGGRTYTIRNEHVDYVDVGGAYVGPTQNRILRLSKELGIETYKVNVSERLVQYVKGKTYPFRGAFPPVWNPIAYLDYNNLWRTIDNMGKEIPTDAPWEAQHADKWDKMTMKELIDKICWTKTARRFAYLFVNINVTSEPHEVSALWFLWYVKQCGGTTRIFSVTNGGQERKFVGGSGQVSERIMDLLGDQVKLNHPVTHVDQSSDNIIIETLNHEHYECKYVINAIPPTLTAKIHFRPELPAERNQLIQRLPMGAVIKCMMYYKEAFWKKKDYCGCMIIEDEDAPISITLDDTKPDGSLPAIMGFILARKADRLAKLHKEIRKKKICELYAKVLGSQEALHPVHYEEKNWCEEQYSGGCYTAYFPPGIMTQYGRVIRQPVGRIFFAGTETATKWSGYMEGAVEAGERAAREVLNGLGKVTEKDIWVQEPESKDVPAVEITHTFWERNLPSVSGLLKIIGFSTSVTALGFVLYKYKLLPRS
Put plainly: Inhibition of human purified MAO-A expressed in insect cell membranes assessed as reduction in conversion of kynuramine to 4-hydroxyquinoline by spectrophotometric assay.

Series [3] addresses T3, peroxidase (horseradish peroxidase) (Raphanus sativus, UniProt K7N5L9). As to the kind of experiment: Inhibition of horse radish peroxidase assessed as residual activity at 50 uM by amplex red dye based fluorescence assay. The following applies: horseradish peroxidase (isolated enzyme), probe Amplex Red, read-out: Activity. Summed up: (§1)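 HRP (0.02 U/mL) given H2O2 20 µM directly as substrate plus Ampliflu Red 20 µM in 50 mM potassium phosphate pH 7.4. Compound at 50 or 5 µM, 1% DMSO; controls DMSO only. Resorufin fluorescence read at ex 535/em 595 nm, 30°C, as remaining HRP activity.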

Series [4] in a line: Quenching activity of the compound assessed as reduction in resorufin fluorescence. The class given is functional. Summed up: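 Resorufin at 1 µM and 10 µM measured for fluorescence in the presence of compound at 50 µM.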
Series [5] deals with T3, peroxidase (horseradish peroxidase). As to the kind of experiment: Inhibition of horse radish peroxidase assessed as residual activity at 5 uM by amplex red dye based fluorescence assay. The following applies: horseradish peroxidase (isolated enzyme), probe Amplex Red, read-out: Activity. Summed up: as §1
Series [6] is described as follows: Cytotoxicity against CHOK1 cells assessed as reduction in cell viability after 24 hrs by MTT assay. It counts as cell-based, Cricetulus griseus. To be noted: chinese hamster, CHO-K1 cells; read-out: LC50. Summed up: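 CHO-K1 cells grown as ECACC recommends, seeded 8000 per well; compounds from DMSO stocks diluted in F-12 with 10% FBS and 1% pen/strep (final DMSO at most 0.5%), exposed 24 h. Medium then replaced with 10 µM MTT for about 3 h, formazan dissolved in DMSO, absorbance read at 570 nm (650 nm reference). LC50 from control-subtracted triplicates by four-parameter regression; mean ± SEM of 3 independent runs.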
In general terms: Tetrazolium dyes change colour on reduction, which living cells bring about.

Series [7] concerns the target T2, Amine oxidase [flavin-containing] A. Put plainly: Inhibition of human membrane bound MAO-A expressed in insect cell membranes assessed as reduction in conversion of kynuramine to 4-hydroxyquinoline by spectrophotometric assay. The following applies: read-out: IC50. In a few lines: (§2)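 Human MAO-A or MAO-B expressed in insect cell membranes, diluted 1/4000 (A) or 1/2000 (B). Kynuramine at 2×KM: 60 µM for MAO-A, 30 µM for MAO-B. Assay in 50 mM potassium phosphate pH 7.5, 30°C, 1% DMSO, absorbance at 314 nm. Inhibitor varied over 4 orders of magnitude, up to 100 µM. Linear rates from 8-10 assays fitted by 3-parameter regression with bottom fixed at zero; IC50 ± SE of estimate.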

Series [8] deals with T4, Amine oxidase [flavin-containing] B (Homo sapiens, UniProt P27338).
T4 sequence (P27338 whole entry): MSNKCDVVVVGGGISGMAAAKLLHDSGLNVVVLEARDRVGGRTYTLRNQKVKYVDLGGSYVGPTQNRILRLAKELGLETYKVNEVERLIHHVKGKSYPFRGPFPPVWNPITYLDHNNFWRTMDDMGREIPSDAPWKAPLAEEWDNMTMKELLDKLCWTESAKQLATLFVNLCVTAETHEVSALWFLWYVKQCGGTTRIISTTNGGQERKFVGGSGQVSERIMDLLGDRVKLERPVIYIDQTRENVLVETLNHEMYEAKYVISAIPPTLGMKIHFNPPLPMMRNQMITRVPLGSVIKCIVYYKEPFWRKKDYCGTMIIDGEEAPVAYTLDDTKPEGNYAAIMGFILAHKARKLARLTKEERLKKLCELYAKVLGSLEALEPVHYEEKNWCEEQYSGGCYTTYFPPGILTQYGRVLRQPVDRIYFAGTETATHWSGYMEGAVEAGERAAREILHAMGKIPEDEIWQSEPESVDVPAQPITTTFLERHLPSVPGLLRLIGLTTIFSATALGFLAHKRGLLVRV
Put plainly: Inhibition of human membrane bound MAO-B expressed in insect cell membranes assessed as reduction in conversion of kynuramine to 4-hydroxyquinoline by spectrophotometric assay. The following applies: read-out: IC50. Summed up: as §2

Another series deals with Peroxidase (Raphanus sativus, UniProt K7N5L9). Put plainly: Inhibition of horse radish peroxidase assessed as residual activity by amplex red dye based fluorescence assay. Summed up:
as §1

Series [9] can be described thus: Solubility of the compound at 100 uM. It counts as physicochemical. In a few lines: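 Compounds checked for solubility in assay buffer at 100 µM.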
Series [10] in a line: Lipophilicity of the compound assessed as capacity factor at pH 3.5 by HPLC analysis. The class given is physicochemical. To be noted: buffer. Summed up: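 Capacity factor k from gradient HPLC on reversed-phase C18 in acid polar organic mode, pH ~3.5.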
Series [11] deals with T1, Amyloid beta-binding alcohol dehydrogenase. Put plainly: Inhibition of ABAD (unknown origin) by spectrophotometric assay.

SMILES strings stand for the structures. The source made the active and inactive calls. No cut-off for these calls is given here. Some results are limits rather than exact numbers.

The results in this text go back to ChEMBL document CHEMBL4177525, “Synthesis and evaluation of frentizole-based indolyl thiourea analogues as MAO/ABAD inhibitors for Alzheimer's disease treatment” (Bioorg Med Chem, 2017).

Peroxidase, sequence (K7N5L9 whole entry): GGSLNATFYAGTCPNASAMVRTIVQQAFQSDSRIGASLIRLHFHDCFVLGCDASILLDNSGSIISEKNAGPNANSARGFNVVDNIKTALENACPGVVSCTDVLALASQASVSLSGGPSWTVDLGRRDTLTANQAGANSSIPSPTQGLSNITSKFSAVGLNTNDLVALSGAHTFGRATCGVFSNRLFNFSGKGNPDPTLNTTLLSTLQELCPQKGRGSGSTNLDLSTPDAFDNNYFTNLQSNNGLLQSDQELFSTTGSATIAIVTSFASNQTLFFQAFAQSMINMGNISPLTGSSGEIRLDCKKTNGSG
T3 sequence (K7N5L9 whole entry): as above

As a reminder, the IC50 is the concentration that gives 50% inhibition. In the case of `Oc1ccc(NC(=S)Nc2ccc3[nH]ccc3c2)cc1`, the Activity in [1] amounted to 90.9%. Moreover, the IC50 entry in series [2] is “Not Active”; in series [7], over 100 µM; in series [8], 17 µM; at Peroxidase, 1.01 µM. In addition, in series [3], the activity at 50 µM stood at 31%. Besides, the Activity entry in series [4] was “inactive”. In [5], the activity at 5 µM amounted to 41.5%. In addition, the CC50 at 24 h in series [6] stood at 848 µM. In [9], the solubility result is given as “Soluble”.

In the case of `Oc1ccccc1NC(=S)Nc1ccc2[nH]ccc2c1`, in [1], the Activity was 85%. Besides, the IC50 was found to be 39 µM in series [2] (read-out: IC50), 14 µM in series [7], 4 µM in series [8] and 0.8 µM on Peroxidase. The activity at 50 µM in [3] was determined as 36.9%. In [4], the Activity entry was “inactive”. Also, the activity at 5 µM in [5] is 43.9%. Further, in series [6], the CC50 at 24 h stood at 509 µM. The solubility entry in [9] is “Soluble”.

With `S=C(Nc1ccc(Br)cc1)Nc1ccc2[nH]ccc2c1`, in series [1], the Activity amounted to 83%. In addition, the IC50 in [2] (read-out: IC50) came to 5.9 µM; in [7] it was 23 µM; in series [8], 58 µM. Further, the activity at 50 µM in series [3] is 52.8%. Further, the Activity entry in series [4] was “inactive”. Also, in series [5], the activity at 5 µM worked out at 82%. Besides, the CC50 at 24 h in series [6] came to 220 µM. In series [9], the solubility entry was “Soluble”. In series [10], the K is 4.355.

`Oc1c(Cl)cc(NC(=S)Nc2ccc3[nH]ccc3c2)cc1Cl`: in series [1], the Activity was 39%. Further, the IC50 entry in [2] is “Not Active”; in series [7] it was over 100 µM; in series [8], 17 µM; at Peroxidase, 1.06 µM. Also, the activity at 50 µM in series [3] stood at 23.9%. In addition, the Activity entry in [4] was “inactive”. The activity at 5 µM in series [5] amounted to 48.6%. For the same compound, in series [6], the CC50 at 24 h amounted to 523 µM. Also, the solubility result in series [9] was “Soluble”. In addition, the K in [10] was 3.975.

In the case of `O=C(C(c1ccccc1)n1cnc2[nH]ncc2c1=S)N1CCCCCC1` (stereo unspecified), the IC50 in series [11] stood at 0.092 µM.

As for `Oc1ccc(NC(=S)Nc2ccc3[nH]ccc3c2)cc1Cl`, the Activity in series [1] turned out to be 49.1%. In addition, the IC50 came to 58 µM in series [2] (read-out: IC50), 58 µM in [7], 8.6 µM in [8] and 1.01 µM at Peroxidase. In series [3], the activity at 50 µM was determined as 26.4%. The Activity result in series [4] is “inactive”. In [5], the activity at 5 µM came to 39.9%. Moreover, the CC50 at 24 h in series [6] came out at 447 µM. The solubility entry in series [9] was “Soluble”. The K in [10] is 3.76.

As for `Oc1ccc(CNC(=S)Nc2ccc3[nH]ccc3c2)cc1O`, the Activity in series [1] was determined as 81.5%. Further, the values for the IC50 entry (in [2]; at Peroxidase) were “Not Active” and 0.8 µM, respectively. Besides, the activity at 50 µM in [3] was 31.2%. Moreover, in [4], the Activity entry was “inactive”. For the same compound, the activity at 5 µM in [5] was determined as 38.3%. For the same compound, in [6], the CC50 at 24 h is 471 µM. The solubility entry in series [9] is “Soluble”.
